Test results: ChEMBL document CHEMBL2331076, “Pyridone alkaloids from a marine-derived fungus, Stagonosporopsis cucurbitacearum, and their activities against azole-resistant Candida albicans” (2013)
Converted amounts (≈) assume the structure as drawn.

Columns and labels:
Format in all cases: functional
Cryptococcus neoformans = experiment: Antifungal activity against Cryptococcus neoformans MPU-B by CLSI M27-A2 microdilution method
Procedure, shortened: (§1)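 Broth microdilution per CLSI M27-A2, run in triplicate. Panel: azole-resistant C. albicans J2-36 (resistant to fluconazole, itraconazole, voriconazole), azole-sensitive C. albicans J1-97, C. glabrata J-92, Cryptococcus neoformans MPU-B. Quality control was run on each testing day with reference strains, including C. albicans ATCC 90028.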

Nakaseomyces glabratus = experiment: Antifungal activity against Candida glabrata J 92 by CLSI M27-A2 microdilution method; procedure, shortened: as §1
Candida albicans [1] = experiment: Antifungal activity against azole-sensitive Candida albicans J1-97 by CLSI M27-A2 microdilution method; procedure, shortened: as §1
Candida albicans [2] = experiment: Antifungal activity against azole-resistant Candida albicans J2-36 by CLSI M27-A2 microdilution method

SMILES | MIC (Cryptococcus neoformans) | MIC (Nakaseomyces glabratus) | MIC (Candida albicans [1]) | MIC (Candida albicans [2])
C[C@@H]1CC[C@H]2[C@H](C(=O)c3c(O)c([C@]4(O)CCC(=O)[C@@H]5O[C@@H]54)cn(O)c3=O)[C@H](C)C=C[C@@H]2C1 [DIDYMELLAMIDE A] | 1.6 µg/mL (≈ 3.61 µM) | 3.1 µg/mL (≈ 6.99 µM) | 3.1 µg/mL (≈ 6.99 µM) | 3.1 µg/mL (≈ 6.99 µM)
C[C@@H]1CC[C@H]2[C@H](C(=O)c3c(O)c(-c4ccc(O)cc4)c[nH]c3=O)[C@H](C)C=C[C@@H]2C1 [DIDYMELLAMIDE B] | 6.3 µg/mL (≈ 16 µM) | > 25 µg/mL | > 25 µg/mL | > 25 µg/mL
C[C@@H]1CC[C@H]2[C@H](C(=O)c3c(O)c(C4(O)C=CC(=O)CC4)c[nH]c3=O)[C@H](C)C=C[C@@H]2C1 (stereo partly specified) [DIDYMELLAMIDE C] | > 25 µg/mL | > 25 µg/mL | > 25 µg/mL | > 25 µg/mL
C[C@@H]1CC[C@H]2[C@H](C(=O)c3c(O)c(C4(O)CCC(=O)CC4O)c[nH]c3=O)[C@H](C)C=C[C@@H]2C1 (stereo partly specified) [DIDYMELLAMIDE D] | > 25 µg/mL | > 25 µg/mL | > 25 µg/mL | > 25 µg/mL
